{"source": "ChEMBL document CHEMBL1130003", "about": "“Synthesis and ligand binding of nortropane derivatives: N-substituted 2beta-carbomethoxy-3beta-(4'-iodophenyl)nortropane and N-(3-iodoprop-(2E)-enyl)-2beta-carbomethoxy-3beta-(3',4'-disubstituted phenyl)nortropane. New high-affinity and selective compounds for the dopamine transporter” (J Med Chem, 1997)", "key": {"[1]": {"biological_target": "Monoamine transporters; serotonin & dopamine (Rattus norvegicus) (UniProt P31652+P23977)", "sequence (P23977 whole entry, looked up)": "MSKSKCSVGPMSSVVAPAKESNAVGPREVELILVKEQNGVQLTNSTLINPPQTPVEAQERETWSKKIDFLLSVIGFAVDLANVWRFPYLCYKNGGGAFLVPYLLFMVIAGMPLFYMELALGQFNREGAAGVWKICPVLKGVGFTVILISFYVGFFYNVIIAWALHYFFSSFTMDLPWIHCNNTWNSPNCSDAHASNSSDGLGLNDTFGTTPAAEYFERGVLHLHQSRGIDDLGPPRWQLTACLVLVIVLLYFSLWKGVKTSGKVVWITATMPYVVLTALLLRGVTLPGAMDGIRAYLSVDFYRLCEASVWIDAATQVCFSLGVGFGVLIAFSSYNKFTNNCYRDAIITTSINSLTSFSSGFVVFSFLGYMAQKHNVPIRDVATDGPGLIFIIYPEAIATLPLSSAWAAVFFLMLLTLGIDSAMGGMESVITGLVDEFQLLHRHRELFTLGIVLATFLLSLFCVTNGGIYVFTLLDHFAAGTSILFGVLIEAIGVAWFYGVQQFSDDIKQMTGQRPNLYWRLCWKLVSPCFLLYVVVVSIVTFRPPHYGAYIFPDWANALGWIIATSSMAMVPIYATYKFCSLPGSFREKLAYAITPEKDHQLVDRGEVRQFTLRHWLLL", "sequence (P31652 whole entry, looked up)": "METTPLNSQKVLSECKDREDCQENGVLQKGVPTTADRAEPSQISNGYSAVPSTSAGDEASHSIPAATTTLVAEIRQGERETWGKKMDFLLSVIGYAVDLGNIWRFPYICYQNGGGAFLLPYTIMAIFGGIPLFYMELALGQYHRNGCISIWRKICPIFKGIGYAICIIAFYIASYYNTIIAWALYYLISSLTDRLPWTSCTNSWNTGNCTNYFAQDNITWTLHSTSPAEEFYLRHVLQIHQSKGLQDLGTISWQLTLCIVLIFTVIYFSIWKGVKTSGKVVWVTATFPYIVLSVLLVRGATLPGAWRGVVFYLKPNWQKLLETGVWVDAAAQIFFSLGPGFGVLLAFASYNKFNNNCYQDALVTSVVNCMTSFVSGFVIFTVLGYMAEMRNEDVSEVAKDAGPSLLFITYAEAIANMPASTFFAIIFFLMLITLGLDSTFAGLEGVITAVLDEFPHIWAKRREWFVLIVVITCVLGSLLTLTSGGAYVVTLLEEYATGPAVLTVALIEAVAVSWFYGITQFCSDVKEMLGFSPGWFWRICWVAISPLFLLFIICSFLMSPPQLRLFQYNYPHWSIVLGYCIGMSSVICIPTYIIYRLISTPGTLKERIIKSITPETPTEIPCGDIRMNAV", "experiment": "Selectivity index for serotonin and dopamine transporters", "format": "protein assay"}, "[2]": {"biological_target": "Sodium-dependent dopamine transporter (Rattus norvegicus, UniProt P23977)", "sequence (P23977 whole entry)": "as the sequence (P23977 whole entry, looked up) above", "experiment": "Displacement of [3H]GBR-12935 from dopamine transporter (DAT) in rat brain membranes", "format": "cell membranes", "in_short": "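Rat striatum crude membranes (100 µg protein) in sodium hydrogenocarbonate buffer pH 7.5 with 0.01% BSA. [3H]GBR-12935 1 nM (Kd 1.6 nM). Competitor 10^-5 to 10^-10 M. Incubation 37 °C, 1 h, then glass fiber filtration, ice-cold wash, beta counting. Nonspecific binding with 10^-6 M mazindol. Run in duplicate. Ki by Cheng-Prusoff.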"}, "[3]": {"biological_target": "Sodium-dependent serotonin transporter (Rattus norvegicus, UniProt P31652)", "sequence (P31652 whole entry)": "as the sequence (P31652 whole entry, looked up) above", "experiment": "Displacement of [3H]- paroxetine from serotonin transporter (5-HTT) in rat brain membranes", "format": "cell membranes", "in_short": "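Rat frontoparietal cortex crude membranes in 50 mM Tris-HCl pH 7.4 with 120 mM NaCl, 5 mM KCl. [3H]paroxetine 0.5 nM (Kd 0.5 nM). Competitor 10^-5 to 10^-10 M. Incubation 22 °C, 1 h, then glass fiber filtration, ice-cold wash, beta counting. Nonspecific binding with 10^-6 M fluvoxamine. Run in duplicate. Ki from IC50 by Cheng-Prusoff.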"}, "[4]": {"biological_target": "Monoamine transporters; Norepininephrine & dopamine (Rattus norvegicus) (UniProt P23977+Q9WTR4)", "experiment": "Selectivity index for norepinephrine and dopamine transporters", "format": "protein assay"}, "[5]": {"biological_target": "Norepinephrine transporter (Rattus norvegicus, UniProt Q9WTR4)", "sequence (Q9WTR4 whole entry)": "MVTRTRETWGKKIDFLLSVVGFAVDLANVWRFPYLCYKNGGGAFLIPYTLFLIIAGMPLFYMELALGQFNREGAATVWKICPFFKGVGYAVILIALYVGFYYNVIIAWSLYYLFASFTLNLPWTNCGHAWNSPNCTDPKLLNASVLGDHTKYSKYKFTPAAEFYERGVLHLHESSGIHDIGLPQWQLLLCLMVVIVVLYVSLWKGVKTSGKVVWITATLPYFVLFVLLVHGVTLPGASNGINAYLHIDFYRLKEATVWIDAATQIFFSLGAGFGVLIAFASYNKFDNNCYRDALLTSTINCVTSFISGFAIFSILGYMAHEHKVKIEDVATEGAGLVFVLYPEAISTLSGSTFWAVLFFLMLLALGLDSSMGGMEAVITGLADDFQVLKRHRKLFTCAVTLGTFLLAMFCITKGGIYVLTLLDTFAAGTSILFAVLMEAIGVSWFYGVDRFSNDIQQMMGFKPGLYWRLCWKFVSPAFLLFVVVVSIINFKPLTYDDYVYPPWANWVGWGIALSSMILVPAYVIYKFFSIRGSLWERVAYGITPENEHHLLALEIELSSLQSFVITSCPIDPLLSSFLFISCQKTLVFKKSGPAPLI", "experiment": "Displacement of [3H]nisoxetine from norepinephrine transporter (NET) in rat brain membranes", "format": "cell membranes", "in_short": "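Rat frontoparietal cortex crude membranes in 50 mM Tris-HCl pH 7.4, 120 mM NaCl, 5 mM KCl. [3H]nisoxetine 0.5 nM (Kd 1.3 nM). Competitor 10^-5 to 10^-10 M. Incubation 2 °C, 5 h, then filtration, wash, beta counting. Nonspecific binding with 10^-6 M desipramine. Run in duplicate. Ki from IC50 by Cheng-Prusoff.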"}}, "data": [{"compound": "COC(=O)[C@H]1C(c2ccc(C(C)C)cc2)C[C@H]2CCC1N2C/C=C/I", "note": "(stereo not given in full)", "values": [{"measurement": "Selectivity", "setting": "[1]", "value": 0.9}, {"measurement": "Ki", "setting": "[2]", "value": 500, "unit": "nM"}, {"measurement": "Ki", "setting": "[3]", "value": 450, "unit": "nM"}, {"measurement": "Selectivity", "setting": "[4]", "value": "> 2"}, {"measurement": "Ki", "setting": "[5]", "value": "> 1000", "unit": "nM"}]}, {"compound": "COC(=O)[C@H]1C(c2ccccc2)C[C@H]2CCC1N2C/C=C/I", "note": "(stereo not given in full)", "values": [{"measurement": "Selectivity", "setting": "[1]", "value": 0.8}, {"measurement": "Ki", "setting": "[2]", "value": 113, "unit": "nM"}, {"measurement": "Ki", "setting": "[3]", "value": 100, "unit": "nM"}, {"measurement": "Selectivity", "setting": "[4]", "value": "> 8.8"}, {"measurement": "Ki", "setting": "[5]", "value": "> 1000", "unit": "nM"}]}, {"compound": "COC(=O)[C@H]1C(c2ccc(I)cc2)C[C@H]2CCC1N2C/C=C/I", "note": "(stereo not given in full)", "values": [{"measurement": "Selectivity", "setting": "[1]", "value": 32}, {"measurement": "Ki", "setting": "[2]", "value": 30, "unit": "nM"}, {"measurement": "Ki", "setting": "[3]", "value": 960, "unit": "nM"}, {"measurement": "Selectivity", "setting": "[4]", "value": 9.8}, {"measurement": "Ki", "setting": "[5]", "value": 295, "unit": "nM"}]}, {"compound": "C#CCN1C2CC[C@@H]1CC(c1ccc(I)cc1)[C@@H]2C(=O)OC", "note": "(stereo not given in full)", "values": [{"measurement": "Selectivity", "setting": "[1]", "value": 7.1}, {"measurement": "Ki", "setting": "[2]", "value": 14, "unit": "nM"}, {"measurement": "Ki", "setting": "[3]", "value": 100, "unit": "nM"}, {"measurement": "Selectivity", "setting": "[4]", "value": "> 71"}, {"measurement": "Ki", "setting": "[5]", "value": "> 1000", "unit": "nM"}]}, {"compound": "CCCc1ccc(C2C[C@H]3CCC([C@H]2C(=O)OC)N3C/C=C/I)cc1", "note": "(stereo not given in full)", "values": [{"measurement": "Selectivity", "setting": "[1]", "value": 0.6}, {"measurement": "Ki", "setting": "[2]", "value": 500, "unit": "nM"}, {"measurement": "Ki", "setting": "[3]", "value": 300, "unit": "nM"}, {"measurement": "Selectivity", "setting": "[4]", "value": 1.5}, {"measurement": "Ki", "setting": "[5]", "value": 750, "unit": "nM"}]}, {"compound": "COC(=O)[C@@H]1C2CCC(C[C@@H]1c1ccc(I)cc1)N2Cc1ccccc1", "note": "(stereo not given in full)", "values": [{"measurement": "Selectivity", "setting": "[1]", "value": 2.3}, {"measurement": "Ki", "setting": "[2]", "value": 42, "unit": "nM"}, {"measurement": "Ki", "setting": "[3]", "value": 100, "unit": "nM"}, {"measurement": "Selectivity", "setting": "[4]", "value": 14.2}, {"measurement": "Ki", "setting": "[5]", "value": 600, "unit": "nM"}]}, {"compound": "C=C(Br)CN1C2CC[C@@H]1CC(c1ccc(I)cc1)[C@@H]2C(=O)OC", "note": "(stereo not given in full)", "values": [{"measurement": "Selectivity", "setting": "[1]", "value": 6.6}, {"measurement": "Ki", "setting": "[2]", "value": 30, "unit": "nM"}, {"measurement": "Ki", "setting": "[3]", "value": 200, "unit": "nM"}, {"measurement": "Selectivity", "setting": "[4]", "value": "> 33"}, {"measurement": "Ki", "setting": "[5]", "value": "> 1000", "unit": "nM"}]}, {"compound": "COC(=O)[C@H]1C(c2ccc(I)cc2)C[C@H]2CCC1N2Cc1ccccc1C", "note": "(stereo not given in full)", "values": [{"measurement": "Selectivity", "setting": "[1]", "value": 2.4}, {"measurement": "Ki", "setting": "[2]", "value": 93, "unit": "nM"}, {"measurement": "Ki", "setting": "[3]", "value": 225, "unit": "nM"}, {"measurement": "Selectivity", "setting": "[4]", "value": "> 10.6"}, {"measurement": "Ki", "setting": "[5]", "value": "> 1000", "unit": "nM"}]}, {"compound": "COC(=O)[C@@H]1C2CCC(C[C@@H]1c1ccc(Cl)c(Cl)c1)N2C/C=C/I", "note": "(stereo not given in full)", "values": [{"measurement": "Selectivity", "setting": "[1]", "value": 1.7}, {"measurement": "Ki", "setting": "[2]", "value": 29, "unit": "nM"}, {"measurement": "Ki", "setting": "[3]", "value": 50, "unit": "nM"}, {"measurement": "Selectivity", "setting": "[4]", "value": 17.2}, {"measurement": "Ki", "setting": "[5]", "value": 500, "unit": "nM"}]}, {"compound": "COC(=O)[C@@H]1C2CC[C@H](C[C@@H]1c1ccc(I)cc1)N2C", "values": [{"measurement": "Selectivity", "setting": "[1]", "value": 0.1}, {"measurement": "Ki", "setting": "[2]", "value": 27, "unit": "nM"}, {"measurement": "Ki", "setting": "[3]", "value": 3, "unit": "nM"}, {"measurement": "Selectivity", "setting": "[4]", "value": 2.9}, {"measurement": "Ki", "setting": "[5]", "value": 80, "unit": "nM"}]}, {"compound": "C/C=C/CN1C2CC[C@@H]1CC(c1ccc(I)cc1)[C@@H]2C(=O)OC", "note": "(stereo not given in full)", "values": [{"measurement": "Selectivity", "setting": "[1]", "value": 5}, {"measurement": "Ki", "setting": "[2]", "value": 15, "unit": "nM"}, {"measurement": "Ki", "setting": "[3]", "value": 75, "unit": "nM"}, {"measurement": "Selectivity", "setting": "[4]", "value": 26.6}, {"measurement": "Ki", "setting": "[5]", "value": 400, "unit": "nM"}]}, {"compound": "COC(=O)[C@@H]1C2CCC(C[C@@H]1c1ccc(C)cc1)N2C/C=C/I", "note": "(stereo not given in full)", "values": [{"measurement": "Selectivity", "setting": "[1]", "value": 29.4}, {"measurement": "Ki", "setting": "[2]", "value": 17, "unit": "nM"}, {"measurement": "Ki", "setting": "[3]", "value": 500, "unit": "nM"}, {"measurement": "Selectivity", "setting": "[4]", "value": "> 58"}, {"measurement": "Ki", "setting": "[5]", "value": "> 1000", "unit": "nM"}]}]}
